The values that follow come from ChEMBL document CHEMBL3627705 (Bioorg Med Chem Lett, 2015).

The target in data set [1] is T1, Corticotropin-releasing factor receptor 2 (Homo sapiens) (UniProt Q13324).
T1 sequence (whole entry): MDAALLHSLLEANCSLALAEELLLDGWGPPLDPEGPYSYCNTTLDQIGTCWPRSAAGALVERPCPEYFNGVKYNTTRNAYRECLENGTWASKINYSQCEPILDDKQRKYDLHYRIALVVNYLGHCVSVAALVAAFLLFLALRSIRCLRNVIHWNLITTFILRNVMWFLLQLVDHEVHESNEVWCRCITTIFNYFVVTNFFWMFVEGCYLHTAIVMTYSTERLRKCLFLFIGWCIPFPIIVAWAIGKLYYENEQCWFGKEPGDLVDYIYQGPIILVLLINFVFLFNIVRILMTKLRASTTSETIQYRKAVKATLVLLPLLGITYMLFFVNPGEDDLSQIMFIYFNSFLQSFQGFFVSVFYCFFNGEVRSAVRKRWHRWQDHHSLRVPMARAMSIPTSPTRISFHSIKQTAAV
As to the kind of experiment: Displacement of [125I]-antisauvagine-30 from human CRF2 receptor expressed in HEK293T cells at 1 uM after 2 hrs by scintillation counting. It is filed as cell-based. The note with it: HEK-293T. In outline: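 Competition binding at 23 °C on HEK293T cells transfected with human CRF2 receptor. Each ligand tested at 1 μM against the radiotracer [125I]antisauvagine-30. Read-out is mean % displacement of specific radiotracer binding, n = 2.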
In general terms: Loss of bound radioactivity is the signal in a displacement assay; it reports binding, not function.

For data set [2], the target named is T2, Corticotropin-releasing factor receptor 1 (Homo sapiens, UniProt P34998).
T2 sequence (P34998 whole entry): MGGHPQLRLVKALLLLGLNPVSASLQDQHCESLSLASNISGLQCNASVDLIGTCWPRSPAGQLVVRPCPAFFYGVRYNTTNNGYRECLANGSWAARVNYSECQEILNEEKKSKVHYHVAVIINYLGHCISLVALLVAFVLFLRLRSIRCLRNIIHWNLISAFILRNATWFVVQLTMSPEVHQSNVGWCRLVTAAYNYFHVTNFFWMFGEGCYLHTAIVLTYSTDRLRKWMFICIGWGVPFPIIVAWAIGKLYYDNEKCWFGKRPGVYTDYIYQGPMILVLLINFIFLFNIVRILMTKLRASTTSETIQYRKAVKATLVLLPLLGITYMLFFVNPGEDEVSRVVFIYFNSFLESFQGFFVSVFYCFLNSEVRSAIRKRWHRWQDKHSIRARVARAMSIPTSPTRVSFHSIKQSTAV
As to the kind of experiment: Displacement of [125I]-Tyr0-sauvagine from human CRF1 receptor expressed in HEK293T cells after 2 hrs by scintillation counting. It is filed as cell-based, HEK-293T.

Data set [3] can be described thus: Lipophilicity, logP of the compound at pH 7.4. It is filed as physicochemical. The note with it: buffer. In outline:
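Octanol/aqueous buffer shake-flask partition at pH 7.4, done on the 18F-labelled radioligands; mean ± SD of n = 4.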

A further data set has as its system Brain. As to the kind of experiment: Drug uptake in cynomolgus monkey brain assessed as whole-brain time-activity curve by MicroPET imaging analysis. In kind it is ADME, tissue-based, Macaca fascicularis. The note with it: in vivo.

For orientation: inhibition means the change of the read-out against control, counted positive when it falls. A word on the Ki: it is a measure of affinity in units of concentration, obtained from inhibition or displacement. Consider `CCCCN(CC)c1cc(C)nc2c1NC(=O)CN2c1ccc(C)cc1C`, for which, in data set [1], the inhibition came to 6.8%. The Ki in data set [2] amounted to 3.9 nM. Take `CCCCN(CC)c1cc(C)nc2c1NC(=O)CN2c1ccc(I)cc1C`: the affinity in data set [2], expressed as Ki, was 3.4 nM. On to `CCCCN(CC)c1cc(C)nc2c1N(C)C(=O)CN2c1ccc(Br)cc1Br`, for which, in data set [2], the Ki is 2.4 nM. On to `CCCCN(CC)c1cc(C)nc2c1NC(=O)CN2c1ccc(Br)cc1Br`, for which the inhibition in data set [1] amounted to 9.4%. In data set [2], this compound returned an inhibition constant Ki of 1.3 nM. `CCCCN(CC)c1cc(C)nc2c1NC(=O)CN2c1ccc(Cl)cc1C` came in with an inhibitory constant (Ki) in data set [2] of 5.4 nM. As to `CCCCN(CC)c1cc(C)nc2c1NC(=O)CN2c1ccc(Cl)cc1Cl`, the inhibition in data set [1] was 0.9%. The inhibitory constant (Ki) in data set [2] worked out at 3.4 nM. Turning to `CCCCN(CC)c1cc(C)nc2c1NC(=O)CN2c1ccc(C)cc1Br`, the inhibition in data set [1] came out at 5.5%. Moreover, the Ki in data set [2] is 4.4 nM.

`CCCCN(CC)c1cc(C)nc2c1NC(=O)CN2c1ccc(C(C)(C)C)cc1Br`: the inhibition in data set [1] was -3.8%. Further, the inhibition constant Ki in data set [2] was 4.2 nM. In the case of `CCCN(CCC)c1cc(C)nc2c(-c3cnc(N(C)C)cc3C)c(C)nn12`, the inhibition in data set [1] was found to be 23.8%. The compound `Cc1cc(N(C)C)c2c(n1)N(c1ccc(C(C)C)cc1Br)CC(=O)N2` displayed a Ki in data set [2] of 180 nM.

Regarding `CCCCN(CC)c1cc(C)nc2c1NC(=O)CN2c1ccc(OC)cc1C`, in data set [1], the inhibition was -2.3%. The Ki in data set [2] came to 4 nM.

On to `CCCCN(CC)c1cc(C)nc2c1NC(=O)CN2c1ccc(Br)cc1C`, for which the inhibition in data set [1] turned out to be 5.9%. In data set [2], the inhibitory constant (Ki) was 4.4 nM.

On to `CCCCN(CC)c1cc(C)nc2c1NC(=O)CN2c1ccc(C(C)C)cc1Br`, for which, in data set [1], the inhibition was determined as 0.7%. Besides, in data set [2], the Ki was determined as 2.4 nM. The compound `CCCN(CCC)c1cc(C)nc2c1NC(=O)CN2c1ccc(C(C)C)cc1Br` showed a Ki in data set [2] of 3.1 nM. The term logD denotes lipophilicity at a set pH, counting ionised and neutral species. Compound `Cc1cc(N(C)C)c2c(n1)N(c1ccc(C(C)C)cc1Br)CC(=O)N2CCCC[17F]` gave a logD in data set [3] of 2.19. The compound `CCN(CC)c1cc(C)nc2c1N(CCF)C(=O)CN2c1ccc(C(C)C)cc1Br` gave a Ki in data set [2] of 7.3 nM. Compound `CCN(C)c1cc(C)nc2c1NC(=O)CN2c1ccc(C(C)C)cc1Br` displayed an inhibition constant (Ki) in data set [2] of 16.4 nM.

In data set [2], `CCCCN(CC)c1cc(C)nc2c1NC(=O)CN2c1ccc(C)cc1Cl` returned a Ki of 4.4 nM. Consider `CCCCN(CC)c1cc(C)nc2c1NC(=O)CN2c1ccc(Br)cc1CC`, for which the inhibition in data set [1] came to 2.1%. The affinity in data set [2], expressed as Ki, was 2.5 nM. On to `CCN(C)c1cc(C)nc2c1N(CCCC[17F])C(=O)CN2c1ccc(C(C)C)cc1Br`, for which the SUV entry in the data set on Brain is “<= 1”. In data set [3], this compound had a log distribution coefficient (logD) of 2.22. Compound `CCCCN(CC)c1cc(C)nc2c1NC(=O)CN2c1ccc(Br)cc1Cl` yielded a Ki in data set [2] of 2.7 nM. Same read-out and setting: the figure for `Cc1cc(N(C)C)c2c(n1)N(c1ccc(C(C)C)cc1Br)CC(=O)N2C/C=C/CF` is 14.2 nM.

Consider `Cc1cc(N(C)C)c2c(n1)N(c1ccc(C(C)C)cc1Br)CC(=O)N2CCF`, for which the inhibition constant (Ki) in data set [2] was determined as 59 nM.

As to `CCN(C)c1cc(C)nc2c1N(CCCCF)C(=O)CN2c1ccc(C(C)C)cc1Br`, the affinity in data set [2] corresponds to a Ki of 13.9 nM. The compound `CCCCN(CC)c1cc(C)nc2c1NC(=O)CN2c1ccc(Cl)cc1Br` returned a Ki in data set [2] of 2.5 nM. As to `CC[C@H](C)[C@H](NC(=O)[C@@H](NC(=O)[C@H](CC(=O)O)NC(=O)[C@H](CC(C)C)NC(=O)[C@H](CC(C)C)NC(=O)[C@H](CC(C)C)NC(=O)[C@H](CCCN=C(N)N)NC(=O)[C@H](CC(N)=O)NC(=O)[C@H](CC(N)=O)NC(=O)[C@H](C)NC(=O)[C@H](C)NC(=O)[C@H](CCC(N)=O)NC(=O)[C@H](CCC(N)=O)NC(=O)[C@H](CCCCN)NC(=O)[C@H](CCC(=O)O)NC(=O)[C@H](CCCCN)NC(=O)[C@H](CCC(=O)O)NC(=O)[C@H](CCC(N)=O)NC(=O)[C@H](CCCCN)NC(=O)[C@H](CCC(=O)O)NC(=O)[C@@H](NC(=O)[C@H](CCC(=O)O)NC(=O)[C@@H](NC(=O)[C@H](CCSC)NC(=O)[C@H](CCCCN)NC(=O)[C@H](CCCN=C(N)N)NC(=O)[C@H](CC(C)C)NC(=O)[C@H](CC(C)C)NC(=O)[C@H](CCC(=O)O)NC(=O)[C@H](CC(C)C)NC(=O)[C@H](CO)NC(=O)[C@H](CC(C)C)NC(=O)[C@H](CC(=O)O)NC(=O)[C@@H](NC(=O)[C@H](CO)NC(=O)[C@@H](NC(=O)[C@@H]1CCCN1C(=O)[C@@H]1CCCN1C(=O)CNC(=O)[C@@H]1CCC(=O)N1)[C@@H](C)CC)[C@@H](C)CC)[C@@H](C)CC)[C@@H](C)CC)[C@@H](C)O)C(=O)O`, the inhibition in data set [1] was 100%. In the case of `Cc1cc(N(C)C)c2c(n1)N(c1ccc(C(C)C)cc1Br)CC(=O)N2CCCCF`, the Ki in data set [2] worked out at 21.6 nM.
